The results in this text go back to paper PMC11865470 (Communications Biology, 2025).

Assay [1] addresses T1, ASIC3 (Rattus norvegicus, UniProt O35240).
T1 sequence (O35240 1-533): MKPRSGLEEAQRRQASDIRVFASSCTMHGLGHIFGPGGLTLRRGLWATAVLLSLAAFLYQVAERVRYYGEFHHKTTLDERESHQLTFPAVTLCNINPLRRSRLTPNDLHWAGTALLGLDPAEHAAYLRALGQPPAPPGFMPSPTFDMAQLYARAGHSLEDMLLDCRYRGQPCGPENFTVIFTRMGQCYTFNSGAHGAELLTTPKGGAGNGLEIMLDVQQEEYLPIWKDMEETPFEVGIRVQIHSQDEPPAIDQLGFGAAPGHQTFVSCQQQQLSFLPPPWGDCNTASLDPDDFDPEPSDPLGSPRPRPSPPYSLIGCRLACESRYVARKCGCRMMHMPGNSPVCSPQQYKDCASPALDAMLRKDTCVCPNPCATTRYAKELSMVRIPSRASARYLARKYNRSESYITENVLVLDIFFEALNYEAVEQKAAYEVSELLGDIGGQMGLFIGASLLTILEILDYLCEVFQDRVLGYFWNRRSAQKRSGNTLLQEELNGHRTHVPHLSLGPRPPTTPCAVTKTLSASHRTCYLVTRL
Nature of the assay: whole-cell patch-clamp, off-target channel, 10 μM compound. Type of assay: cell-based. To be noted: vs 0.1% DMSO. In short, it runs like this: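 ASIC channels in transfected HEK293T cells, whole-cell. Pipette (mM): 140 CsF, 11 EGTA, 1 CaCl2, 2 TEA-Cl, 4 MgCl2, 10 HEPES, pH 7.3. NaCl-based bath with 20 mM HEPES (pH 7.4) or 20 mM MES (pH 5.5). 0.1% DMSO bath applied before 10 μM test compound. Inhibition ratios compared by unpaired t-test, n = 5.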
A general note: The patch-clamp technique gives a direct electrical read-out from membranes.

In assay [2] the target is T2, Kir4.1 (Homo sapiens, UniProt P78508).
T2 sequence (P78508 1-379): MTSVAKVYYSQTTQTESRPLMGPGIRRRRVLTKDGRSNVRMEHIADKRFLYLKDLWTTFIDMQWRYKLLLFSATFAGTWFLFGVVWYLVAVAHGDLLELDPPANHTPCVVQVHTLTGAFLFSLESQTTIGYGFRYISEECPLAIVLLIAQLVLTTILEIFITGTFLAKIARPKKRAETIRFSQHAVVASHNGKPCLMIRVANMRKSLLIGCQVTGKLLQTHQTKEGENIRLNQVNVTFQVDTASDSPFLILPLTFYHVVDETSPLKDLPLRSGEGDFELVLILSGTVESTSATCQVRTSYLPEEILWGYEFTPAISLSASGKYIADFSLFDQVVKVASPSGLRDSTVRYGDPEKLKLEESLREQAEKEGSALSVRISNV
Nature of the assay: whole-cell patch-clamp, off-target channel, 10 μM compound. Type of assay: cell-based. Conditions: vs 0.1% DMSO. In short, it runs like this: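 Kir channels in transfected HEK293T cells, whole-cell. Pipette (mM): 135 KCl, 2 MgCl2, 10 HEPES, 1 EGTA, 4 Na2-ATP, pH 7.3. Bath (mM): 135 NaCl, 5 KCl, 1.5 CaCl2, 1 MgCl2, 10 HEPES, 10 glucose, pH 7.4. 0.1% DMSO bath applied before 10 μM test compound. Inhibition ratios compared by unpaired t-test, n = 5.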

In assay [3] the test system is KV7.1. Briefly: whole-cell patch-clamp, off-target channel, 10 μM compound. To be noted: for sensitivity of channel to compound: vs 0.1% DMSO. It counts as cell-based, Homo sapiens. In short, it runs like this: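 KV channels in transiently transfected HEK293T cells, whole-cell. Pipette (mM): 140 KCl, 2.5 MgCl2, 11 EGTA, 10 HEPES, pH 7.4. Bath (mM): 145 NaCl, 2.8 KCl, 2 CaCl2, 1 MgCl2, 10 glucose, 10 HEPES, pH 7.4. 0.1% DMSO bath applied, then 10 μM test compound. DMSO vs compound inhibition ratio compared by unpaired t-test, n = 5.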

The target of assay [4] is PAC (Homo sapiens, UniProt Q9H813). Briefly: whole-cell patch-clamp, off-target channel, 10 μM compound. It counts as cell-based. Conditions: vs 0.1% DMSO. In short, it runs like this: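 PAC in transfected HEK293T cells, whole-cell. Pipette (mM): 135 CsCl, 1 MgCl2, 2 CaCl2, 10 HEPES, 5 EGTA, 4 Mg-ATP, pH 7.2. NaCl-based bath buffered with 10 mM HEPES (pH 7.3) or 5 mM Na3-citrate (pH 5.5). 0.1% DMSO bath applied before 10 μM test compound. Inhibition ratios compared by unpaired t-test, n = 5.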

Assay [5] deals with CaV1.2 (Mus musculus, UniProt Q01815). Briefly: whole-cell patch-clamp, off-target channel, 10 μM compound. Type of assay: cell-based. Conditions: for sensitivity of channel to compound: vs 0.1% DMSO. In short, it runs like this: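 CaV channels in transfected HEK293T cells, whole-cell. Pipette (mM): 120 CsMeSO3, 2 Mg-ATP, 11 EGTA, 10 HEPES, pH 7.4. Bath (mM): 138 NaCl, 5.6 KCl, 2.6 CaCl2, 20 TEA-Cl, 5 glucose, 5 HEPES, pH 7.4. 0.1% DMSO bath applied before 10 μM test compound. Inhibition ratios compared by unpaired t-test, n = 5.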

The target of assay [6] is T3, mouse Otop2 (mOtop2) (Mus musculus, UniProt Q80SX5).
T3 sequence (Q80SX5 1-563): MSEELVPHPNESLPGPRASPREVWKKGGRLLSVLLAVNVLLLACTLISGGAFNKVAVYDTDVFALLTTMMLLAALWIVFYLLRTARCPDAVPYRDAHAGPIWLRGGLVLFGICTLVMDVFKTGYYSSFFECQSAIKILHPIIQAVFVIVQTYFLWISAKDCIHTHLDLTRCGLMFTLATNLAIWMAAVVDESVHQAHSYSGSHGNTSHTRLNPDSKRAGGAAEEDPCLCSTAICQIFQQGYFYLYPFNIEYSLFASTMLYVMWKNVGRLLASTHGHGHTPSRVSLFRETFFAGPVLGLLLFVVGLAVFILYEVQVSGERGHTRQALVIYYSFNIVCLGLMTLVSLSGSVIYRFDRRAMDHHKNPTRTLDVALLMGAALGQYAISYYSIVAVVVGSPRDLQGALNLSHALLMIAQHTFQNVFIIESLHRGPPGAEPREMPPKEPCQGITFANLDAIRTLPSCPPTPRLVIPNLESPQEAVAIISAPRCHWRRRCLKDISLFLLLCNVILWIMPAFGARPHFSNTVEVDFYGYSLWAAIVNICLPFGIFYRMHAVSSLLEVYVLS
Nature of the assay: whole-cell patch-clamp, pH 5.5-evoked currents. It counts as cell-based. To be noted: 10 μM. In short, it runs like this: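 Channel plasmid (2.5 μg) was co-transfected with EGFP plasmid (0.5 μg) using Lipofectamine 2000 into PAC-knockout HEK293T cells. Whole-cell recording 16–24 h after seeding, with Cs-aspartate pipette solution (pH 7.3). Currents evoked by pH 5.5 bath (160 mM NMDG-Cl, 2 mM CaCl2, 10 mM MES); test compound 10 μM.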

Sequence of PAC (Q9H813 whole entry): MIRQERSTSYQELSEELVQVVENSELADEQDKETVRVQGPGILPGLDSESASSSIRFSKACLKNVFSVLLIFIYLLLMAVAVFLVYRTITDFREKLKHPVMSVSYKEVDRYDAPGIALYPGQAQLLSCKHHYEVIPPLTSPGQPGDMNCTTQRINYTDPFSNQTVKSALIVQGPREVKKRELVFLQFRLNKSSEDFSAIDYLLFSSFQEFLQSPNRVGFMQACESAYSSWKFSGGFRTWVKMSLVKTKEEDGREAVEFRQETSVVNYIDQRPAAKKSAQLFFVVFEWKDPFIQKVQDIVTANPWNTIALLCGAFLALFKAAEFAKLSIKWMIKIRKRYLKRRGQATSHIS
Sequence of CaV1.2 (Q01815 whole entry): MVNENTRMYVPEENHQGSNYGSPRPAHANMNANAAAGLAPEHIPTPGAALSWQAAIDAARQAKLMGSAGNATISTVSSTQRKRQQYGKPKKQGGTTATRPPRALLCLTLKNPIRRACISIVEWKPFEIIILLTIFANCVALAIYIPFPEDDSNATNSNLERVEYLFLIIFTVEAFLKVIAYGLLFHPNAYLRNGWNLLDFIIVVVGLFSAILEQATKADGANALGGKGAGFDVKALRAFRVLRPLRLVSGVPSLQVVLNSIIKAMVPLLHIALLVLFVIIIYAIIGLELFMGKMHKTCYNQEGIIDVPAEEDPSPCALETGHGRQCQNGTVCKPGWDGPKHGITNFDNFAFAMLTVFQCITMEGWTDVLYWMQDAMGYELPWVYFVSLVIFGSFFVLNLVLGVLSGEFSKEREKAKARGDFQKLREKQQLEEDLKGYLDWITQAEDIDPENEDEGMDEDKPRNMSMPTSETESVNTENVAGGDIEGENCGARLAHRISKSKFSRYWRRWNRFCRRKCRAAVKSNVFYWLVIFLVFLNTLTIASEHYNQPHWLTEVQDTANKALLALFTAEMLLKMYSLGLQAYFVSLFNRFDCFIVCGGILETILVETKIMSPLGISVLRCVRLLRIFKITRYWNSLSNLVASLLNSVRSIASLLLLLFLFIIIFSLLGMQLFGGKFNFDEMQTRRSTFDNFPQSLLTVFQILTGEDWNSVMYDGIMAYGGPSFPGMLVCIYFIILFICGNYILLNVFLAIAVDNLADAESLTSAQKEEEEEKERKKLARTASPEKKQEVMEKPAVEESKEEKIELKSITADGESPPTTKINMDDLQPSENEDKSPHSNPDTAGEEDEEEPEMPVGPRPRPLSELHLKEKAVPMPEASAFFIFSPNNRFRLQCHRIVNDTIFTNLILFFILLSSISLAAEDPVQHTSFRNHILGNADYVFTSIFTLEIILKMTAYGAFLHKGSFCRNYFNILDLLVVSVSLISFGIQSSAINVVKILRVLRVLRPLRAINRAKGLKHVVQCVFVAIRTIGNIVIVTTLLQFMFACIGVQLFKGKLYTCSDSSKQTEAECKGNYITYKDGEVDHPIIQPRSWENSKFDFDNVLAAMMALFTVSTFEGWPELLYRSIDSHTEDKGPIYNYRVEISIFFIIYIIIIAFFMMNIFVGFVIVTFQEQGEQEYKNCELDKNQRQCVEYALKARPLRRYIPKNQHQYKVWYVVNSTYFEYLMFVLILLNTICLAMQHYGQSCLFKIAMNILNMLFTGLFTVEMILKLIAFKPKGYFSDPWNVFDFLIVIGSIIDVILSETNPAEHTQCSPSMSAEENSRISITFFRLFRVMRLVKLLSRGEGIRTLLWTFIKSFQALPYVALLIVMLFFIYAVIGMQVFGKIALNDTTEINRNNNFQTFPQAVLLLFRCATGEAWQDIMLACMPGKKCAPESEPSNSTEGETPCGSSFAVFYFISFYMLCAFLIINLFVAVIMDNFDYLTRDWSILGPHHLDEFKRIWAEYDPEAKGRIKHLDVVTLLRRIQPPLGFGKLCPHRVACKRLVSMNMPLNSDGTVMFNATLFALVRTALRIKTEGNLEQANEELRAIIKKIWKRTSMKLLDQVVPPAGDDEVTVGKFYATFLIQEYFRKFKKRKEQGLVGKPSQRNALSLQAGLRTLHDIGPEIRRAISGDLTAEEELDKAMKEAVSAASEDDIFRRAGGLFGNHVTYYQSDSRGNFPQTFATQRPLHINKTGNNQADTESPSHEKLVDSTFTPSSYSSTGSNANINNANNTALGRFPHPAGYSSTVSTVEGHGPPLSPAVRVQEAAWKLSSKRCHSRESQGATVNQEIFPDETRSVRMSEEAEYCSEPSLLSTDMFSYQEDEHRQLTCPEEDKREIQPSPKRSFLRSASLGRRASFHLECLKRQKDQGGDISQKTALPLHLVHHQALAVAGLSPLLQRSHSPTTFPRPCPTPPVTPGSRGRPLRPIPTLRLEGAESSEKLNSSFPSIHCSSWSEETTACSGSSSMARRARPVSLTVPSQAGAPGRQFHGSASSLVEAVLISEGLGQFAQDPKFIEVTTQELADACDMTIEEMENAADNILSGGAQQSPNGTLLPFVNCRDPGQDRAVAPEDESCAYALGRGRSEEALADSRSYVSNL

For `Cc1cc(NC(=O)c2ccc(Br)o2)ccc1NC(=O)c1ccco1` [B2FAMP, 5-Bromo-N-[4-(2-furoylamino)-3-methylphenyl]-2-furamide], the “sensitivity of channel to compound” value in assay [1], in assay [2], in assay [3], in assay [4] and in assay [5] was “completely resistant” throughout. Also, the “effect on pH 5.5-evoked mOtop2 currents” value in assay [6] is on record as “did not affect”.

`CC(C)c1noc2ncc(C(=O)c3ccccc3O)cc12` [HIMOP, (2-hydroxyphenyl)-(3-propan-2-yl-5-isoxazolo[5,4-b]pyridinyl)methanone]: the “sensitivity of channel to compound” value in assay [1], in assay [2] and in assay [4] was “completely resistant” throughout. Moreover, the inhibition ratio in assay [3] is on record as 16.4%; in assay [5] it was 15.6%. Also, in assay [6], the “effect on pH 5.5-evoked mOtop2 currents” value is “did not affect”.

For `Cc1ccc(C(=O)Nc2ccc3ccccc3c2)o1` [MFaN, 5-methyl-N-2-naphthyl-2-furamide], the “sensitivity of channel to compound” value in assay [1], in assay [2], in assay [3], in assay [4] and in assay [5] was “completely resistant” throughout. Besides, the “effect on pH 5.5-evoked mOtop2 currents” value in assay [6] is “did not affect”.
